# Assay results: ChEMBL document CHEMBL1151243, “New cytotoxic oleanane-type triterpenoids from the cones of Liquidamber styraciflua” (2004)
# Tests used:
# Assay type in all cases: functional
# [1] = test system: MCF7; test: Cytotoxicity against human MCF7 cells after 48 hrs by SRB assay; details: MCF7, 48 h
# Summary of the method: (§1)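 Cells plated at suitable density in RPMI 1640 with 5% fetal bovine serum and left overnight to attach, then exposed to compound for 48 h. Growth measured by sulforhodamine B staining. GI50 (50% growth inhibition) computed from percent-growth values.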
# [2] = test system: PC-3; test: Cytotoxicity against human PC3 cells after 48 hrs by SRB assay; details: PC-3, 48 h; summary of the method: as §1
# [3] = test system: SF-539; test: Cytotoxicity against human SF539 cells after 48 hrs by SRB assay; details: SF-539, 48 h; summary of the method: as §1
# [4] = test system: NCI-H460; test: Cytotoxicity against human NCI-H460 cells after 48 hrs by SRB assay; details: NCI-H460, 48 h; summary of the method: as §1
# [5] = test system: OVCAR-3; test: Cytotoxicity against human OVCAR-3 cells after 48 hrs by SRB assay; details: OVCAR-3, 48 h; summary of the method: as §1
# [6] = test system: St-4; test: Cytotoxicity against human St-4 cells after 48 hrs by SRB assay; details: St-4, 48 h; summary of the method: as §1
# [7] = test system: DMS-273; test: Cytotoxicity against human DMS273 cells after 48 hrs by SRB assay; details: DMS-273, 48 h; summary of the method: as §1
# [8] = test system: MDA-MB-231; test: Cytotoxicity against human MDA-MB-231 cells after 48 hrs by SRB assay; details: MDA-MB-231, 48 h; summary of the method: as §1
# [9] = test system: HT-29; test: Cytotoxicity against human HT-29 cells after 48 hrs by SRB assay; details: HT-29, 48 h; summary of the method: as §1
# [10] = test system: NCI-H226; test: Cytotoxicity against human NCI-H226 cells after 48 hrs by SRB assay; details: NCI-H226, 48 h; summary of the method: as §1
# [11] = test system: NCI-H522; test: Cytotoxicity against human NCI-H522 cells after 48 hrs by SRB assay; details: NCI-H522, 48 h; summary of the method: as §1
# [12] = test system: ACHN; test: Cytotoxicity against human ACHN cells after 48 hrs by SRB assay; summary of the method: as §1
# [13] = test system: DU-145; test: Cytotoxicity against human DU145 cells after 48 hrs by SRB assay; details: DU-145, 48 h; summary of the method: as §1
# [14] = test system: HCT-116; test: Cytotoxicity against human HCT116 cells after 48 hrs by SRB assay; details: HCT-116, 48 h; summary of the method: as §1
# [15] = test system: OVCAR-5; test: Cytotoxicity against human OVCAR5 cells after 48 hrs by SRB assay; details: OVCAR-5, 48 h; summary of the method: as §1
# [16] = test system: KM12; test: Cytotoxicity against human KM12 cells after 48 hrs by SRB assay; details: KM12, 48 h; summary of the method: as §1
# [17] = Cytotoxicity against human MKN1 cells after 48 hrs by SRB assay; details: MKN-1, 48 h; summary of the method: as §1
# [18] = test system: SNB-78; test: Cytotoxicity against human SNB78 cells after 48 hrs by SRB assay; details: SNB-78, 48 h; summary of the method: as §1
# [19] = test system: HCC 2998; test: Cytotoxicity against human HCC2998 cells after 48 hrs by SRB assay; details: HCC 2998, 48 h; summary of the method: as §1
# [20] = test system: NCI-H23; test: Cytotoxicity against human NCI-H23 cells after 48 hrs by SRB assay; details: NCI-H23, 48 h; summary of the method: as §1
# [21] = test system: OVCAR-4; test: Cytotoxicity against human OVCAR4 cells after 48 hrs by SRB assay; details: OVCAR-4, 48 h; summary of the method: as §1
# [22] = test system: SK-OV-3; test: Cytotoxicity against human SKOV3 cells after 48 hrs by SRB assay; details: SK-OV-3, 48 h; summary of the method: as §1
# [23] = test system: SF-268; test: Cytotoxicity against human SF268 cells after 48 hrs by SRB assay; details: SF-268, 48 h; summary of the method: as §1
# [24] = test system: SF-295; test: Cytotoxicity against human SF295 cells after 48 hrs by SRB assay; details: SF-295, 48 h; summary of the method: as §1
# [25] = test system: MKN-28; test: Cytotoxicity against human MKN28 cells after 48 hrs by SRB assay; details: MKN-28, 48 h; summary of the method: as §1
# [26] = test system: SNB-75; test: Cytotoxicity against human SNB75 cells after 48 hrs by SRB assay; details: SNB-75, 48 h; summary of the method: as §1
# [27] = test system: OVCAR-8; test: Cytotoxicity against human OVCAR8 cells after 48 hrs by SRB assay; details: OVCAR-8, 48 h; summary of the method: as §1
# [28] = test system: MKN-45; test: Cytotoxicity against human MKN45 cells after 48 hrs by SRB assay; details: MKN-45, 48 h; summary of the method: as §1
# [29] = Cytotoxicity against human RXF631L cells after 48 hrs by SRB assay; details: RXF 631, 48 h; summary of the method: as §1
# [30] = test system: MKN-74; test: Cytotoxicity against human MKN74 cells after 48 hrs by SRB assay; details: MKN-74, 48 h; summary of the method: as §1
# [31] = Cytotoxicity against human HBC5 cells after 48 hrs by SRB assay; details: HBC5, 48 h; summary of the method: as §1
# [32] = test system: LOX IMVI; test: Cytotoxicity against human LOXIMVI cells after 48 hrs by SRB assay; summary of the method: as §1
# [33] = test system: MKN-7; test: Cytotoxicity against human MKN7 cells after 48 hrs by SRB assay; details: MKN-7, 48 h; summary of the method: as §1
# [34] = test system: DMS-114; test: Cytotoxicity against human DMS114 cells after 48 hrs by SRB assay; details: DMS-114, 48 h; summary of the method: as §1
# [35] = test system: A549; test: Cytotoxicity against human A549 cells after 48 hrs by SRB assay; details: A549, 48 h; summary of the method: as §1
# [36] = test system: HCT-15; test: Cytotoxicity against human HCT15 cells after 48 hrs by SRB assay; details: HCT-15, 48 h; summary of the method: as §1
# [37] = test system: U-251; test: Cytotoxicity against human U251 cells after 48 hrs by SRB assay; details: U-251, 48 h; summary of the method: as §1
# [38] = Cytotoxicity against human BSY1 cells after 48 hrs by SRB assay; details: BSY-1, 48 h; summary of the method: as §1
# [39] = Cytotoxicity against human HBC4 cells after 48 hrs by SRB assay; details: HBC4, 48 h; summary of the method: as §1
compound,measurement,setting,value
CC(=O)OC[C@]12CC[C@@H](O)C(C)(C)C1CC[C@]1(C)[C@@H]2CC=C2[C@@H]3CC(C)(C)CC[C@]3(C(=O)O)CC[C@]21C (some centres undefined),GI50,[1],8.32 µM
same,GI50,[2],11.5 µM
same,GI50,[3],6.31 µM
same,GI50,[4],13.8 µM
same,GI50,[5],11 µM
same,GI50,[6],9.12 µM
same,GI50,[7],6.31 µM
same,GI50,[8],19.5 µM
same,GI50,[9],3.39 µM
same,GI50,[10],18.6 µM
same,GI50,[11],13.8 µM
same,GI50,[12],5.37 µM
same,GI50,[13],13.2 µM
same,GI50,[14],4.57 µM
same,GI50,[15],18.2 µM
same,GI50,[16],5.13 µM
same,GI50,[17],11 µM
same,GI50,[18],15.8 µM
same,GI50,[19],28.2 µM
same,GI50,[20],8.51 µM
same,GI50,[21],10 µM
same,GI50,[22],20.4 µM
same,GI50,[23],15.5 µM
same,GI50,[24],8.71 µM
same,GI50,[25],5.62 µM
same,GI50,[26],15.8 µM
same,GI50,[27],11.2 µM
same,GI50,[28],17.8 µM
same,GI50,[29],11.7 µM
same,GI50,[30],7.76 µM
same,GI50,[31],11 µM
same,GI50,[32],11.2 µM
same,GI50,[33],6.61 µM
same,GI50,[34],13.5 µM
same,GI50,[35],4.27 µM
same,GI50,[36],6.46 µM
same,GI50,[37],6.03 µM
same,GI50,[38],10.7 µM
same,GI50,[39],7.94 µM
